# Data taken from ChEMBL document CHEMBL1150223, “Neuroprotective constituents from Hedyotis diffusa” (2001).
# Tests used:
# Format in all cases: functional
# Conditions in all cases: read-out: Activity
# [1] = Neuroprotective activity against glutamate-stimulated rat cortical cells assessed as cell viability at 0.1 uM after 1 hr by LDH assay relative to control
# Procedure, shortened: (§1)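 Mixed cortical cultures from 17- to 19-day fetal Sprague-Dawley rats, grown 2 weeks in DMEM/10% FCS, with 5-fluorodeoxyuridine 50 µM from day 3. Cells were washed, given sample in DMSO (0.1% final) for 1 h, then 50 µM glutamate plus sample for 24 h. Medium LDH was read at 450 nm. Viability is relative to glutamate-only and vehicle control; mean ± SEM, three experiments.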
# [2] = Neuroprotective activity against glutamate-stimulated rat cortical cells assessed as cell viability at 1 uM after 1 hr by LDH assay relative to control; procedure, shortened: as §1
# [3] = Neuroprotective activity against glutamate-stimulated rat cortical cells assessed as cell viability at 10 uM after 1 hr by LDH assay relative to control; procedure, shortened: as §1
SMILES,viability at 0.1 µM [1],viability at 1 µM [2],viability at 10 µM [3]
COC(=O)C1=CO[C@@H](O[C@@H]2O[C@H](CO)[C@@H](O)[C@H](O)[C@H]2O)[C@@H]2C(CO)=C[C@@H](OC(=O)/C=C/c3ccc(OC)cc3)[C@H]12,65.4%,71.8%,52.8%
COC(=O)C1=CO[C@@H](O[C@@H]2O[C@H](CO)[C@@H](O)[C@H](O)[C@H]2O)[C@@H]2C(CO)=C[C@@H](OC(=O)/C=C\c3ccc(O)cc3)[C@H]12,6.9%,25.7%,6.3%
O=c1c(O[C@@H]2O[C@H](CO)[C@H](O)[C@H](O)[C@H]2O[C@@H]2O[C@H](CO)[C@@H](O)[C@H](O)[C@H]2O)c(-c2ccc(O)c(O)c2)oc2cc(O)cc(O)c12,48.2%,66%,54%
COc1cc(/C=C/C(=O)OC[C@H]2O[C@@H](O[C@H]3[C@H](Oc4c(-c5ccc(O)c(O)c5)oc5cc(O)cc(O)c5c4=O)O[C@H](CO)[C@@H](O)[C@@H]3O)[C@H](O)[C@@H](O)[C@@H]2O)ccc1O,62.9%,71.5%,73.7%
COC(=O)C1=CO[C@@H](O[C@@H]2O[C@H](CO)[C@@H](O)[C@H](O)[C@H]2O)[C@@H]2C(CO)=C[C@@H](OC(=O)/C=C/c3ccc(O)cc3)[C@H]12,14.5%,62.2%,26.8%
COc1cc(/C=C/C(=O)OC[C@H]2O[C@@H](O[C@H]3[C@H](Oc4c(-c5ccc(O)c(O)c5)oc5cc(O)cc(O)c5c4=O)O[C@H](CO)[C@H](O)[C@@H]3O)[C@H](O)[C@@H](O)[C@@H]2O)ccc1O,62.7%,72.9%,75%
O=c1c(O[C@@H]2O[C@H](CO)[C@H](O)[C@H](O)[C@H]2O[C@@H]2O[C@H](CO)[C@@H](O)[C@H](O)[C@H]2O)c(-c2ccc(O)cc2)oc2cc(O)cc(O)c12,4.6%,27%,25.2%
COc1cc(/C=C/C(=O)OC[C@H]2O[C@@H](O[C@H]3[C@H](Oc4c(-c5ccc(O)cc5)oc5cc(O)cc(O)c5c4=O)O[C@H](CO)[C@H](O)[C@@H]3O)[C@H](O)[C@@H](O)[C@@H]2O)ccc1O,25.2%,66.9%,25.2%
COC(=O)C1=CO[C@@H](O[C@@H]2O[C@H](CO)[C@@H](O)[C@H](O)[C@H]2O)[C@@H]2C(CO)=C[C@@H](OC(=O)/C=C\c3ccc(OC)cc3)[C@H]12,28.8%,54.6%,23.7%
